We go through eight compounds from publication PMC4674360 (Molecular cancer therapeutics, 2015).

The test system of one data set is GL261 tumors. The settings on record: cited from earlier work.
The conditions of data set [1]: 26 (veliparib); ref 48 (E7016); cited from earlier work.
The subject of another data set is GBM22. The settings on record: cited from earlier work.
Data set [2] concerns GBM12 orthotopic xenografts. Kind of data set: GBM12 orthotopic xenograft survival. The data set is classed as in vivo, mice. To be noted: TMZ 50 mg/kg, rucaparib 1 mg/kg days 1-5 every 28 days × 3 cycles, placebo 16 days, p = 0.88.
For the next data set, the system named is GBM12 flank xenografts. Kind of data set: GBM12 flank xenograft tumor regrowth delay. The data set is classed as in vivo, mice. The settings on record: TMZ 50 mg/kg days 1-5, rucaparib 1 mg/kg days 1-5, three 28 day cycles, placebo 32 days.
The subject of the next data set is PDGF-driven glioma. The settings on record: higher drug delivery into brain in knockout mice; cited from earlier work.
For data set [3], the target named is T1, murine Breast Cancer Resistance Protein (BCRP1) (Mus musculus, UniProt Q7TMS5).
T1 sequence (Q7TMS5 1-657): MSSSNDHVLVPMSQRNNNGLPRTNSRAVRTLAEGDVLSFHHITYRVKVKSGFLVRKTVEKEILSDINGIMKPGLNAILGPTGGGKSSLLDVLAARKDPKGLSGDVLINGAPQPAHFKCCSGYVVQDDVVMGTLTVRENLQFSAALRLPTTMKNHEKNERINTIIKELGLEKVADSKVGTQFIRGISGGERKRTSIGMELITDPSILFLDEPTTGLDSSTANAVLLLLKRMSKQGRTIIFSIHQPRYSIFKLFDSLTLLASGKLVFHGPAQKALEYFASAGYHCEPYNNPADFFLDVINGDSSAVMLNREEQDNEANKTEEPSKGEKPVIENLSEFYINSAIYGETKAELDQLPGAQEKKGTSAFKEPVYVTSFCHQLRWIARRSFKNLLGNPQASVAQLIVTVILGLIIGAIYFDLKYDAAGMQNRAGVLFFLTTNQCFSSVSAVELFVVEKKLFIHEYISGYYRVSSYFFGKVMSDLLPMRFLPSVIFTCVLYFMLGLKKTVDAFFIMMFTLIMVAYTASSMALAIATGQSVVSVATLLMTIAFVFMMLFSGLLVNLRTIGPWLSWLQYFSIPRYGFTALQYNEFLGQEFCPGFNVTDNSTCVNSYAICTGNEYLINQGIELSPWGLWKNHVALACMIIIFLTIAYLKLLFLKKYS
Briefly: In vitro intracellular accumulation in BCRP1-overexpressing MDCKII cells. To be noted: rucaparib 2 −M, prazosin 0.39 nM, 60 minutes at 37°C, mean ± SD, n = 5-6. The format is in vitro ADME. An outline of the steps: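 MDCKII cells (vector control or murine Bcrp1-transfected) were seeded at 2 x 10^5/well and grown to 80% confluence. After washing in serum-free buffer, cells were preincubated 30 min ± 0.2 µM Ko143. They were then exposed to 2 µM test compound or 0.39 nM prazosin (substrate control) for 60 min at 37°C. Uptake was stopped with cold PBS and cells lysed in 1% Triton X-100. Intracellular drug was measured by LC-MS/MS and normalised to BCA protein; mean ± SD, n = 5-6.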

Another data set has as its system PARP. Briefly: PARP enzymatic activity in tissue homogenates after a single dose. The format is in vivo, mice.
A short description of data set [4]: Tolerability of chronic rucaparib with TMZ. The format is in vivo, mice. The settings on record: IP, with 50 mg/kg PO TMZ.
The test system of data set [5] is GBM14, GBM43, GBM59 intracranial xenografts. Briefly: Other orthotopic primary GBM xenograft lines, survival. The data set is classed as in vivo, mice. To be noted: three other primary GBM xenograft lines. An outline of the steps:
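Patient-derived GBM lines were kept by serial passage in mice and implanted intracranially. Mice with established tumours were randomised, 10 per group, to four arms: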

Data set [6] can be described thus: Steady-state brain distribution in wild-type and Mdr1a/b-/-Bcrp1-/- mice. The data set is classed as in vivo, FVB mice. A digest of the protocol: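 FVB wild-type and Mdr1a/b-/-Bcrp1-/- mice received the test compound for 48 h by intraperitoneal osmotic minipump at 5 µg/hr (pump stock 5 mg/mL in DMSO). Plasma and whole brain were flash-frozen. Brain was homogenised in 5% BSA, samples spiked with dasatinib internal standard and extracted in ethyl acetate, then assayed by positive-mode LC-MS/MS. Brain-to-plasma ratio reported as mean ± SD, n=4.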

Data set [7] is classed as in vivo, mice. The settings on record: for half-life: mouse, 1 mg/kg. A digest of the protocol: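 Mice with orthotopic GBM12 xenografts got a single 1 mg/kg intraperitoneal dose. Plasma, liver and brain (tumour-injected and contralateral hemispheres) were collected and flash-frozen at 0, 60, 120, 360 and 1440 min after dosing. Drug levels were measured by LC-MS; values are the mean of 2 or 3 mice per time point.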

The nature of data set [8]: MALDI mass spectrometric imaging of drug distribution. To be noted: thirty minutes after single 10 mg/kg IP dose. The data set is classed as in vivo, mice. An outline of the steps: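 Tumour-bearing mice got one 10 mg/kg IP dose and were euthanised 30 min later. Brain, liver and tumour were snap-frozen; 12 µm cryosections went onto ITO slides, with sister sections for H&E. DHB matrix was sprayed on (160 mg/mL in methanol/0.2% TFA 70:30). Imaging used a 12 T FT-ICR MS, positive ion mode, m/z 100-2500, 250 shots per spot, 80 µm pixels (brain, liver) and 100 µm (flank tumour).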

Where [9] appears, read: 60 minutes, single 1 mg/kg dose.

Entries after “also recorded” stand apart in the source; their conditions may differ. Like-named read-outs stand apart in the source and are kept apart here.

In the case of `Cc1ccc2c(=O)c3cccc(CC(=O)O)c3oc2c1C` [DMXAA, 5,6-dimethylxanthenone-4-acetic acid], the “effect on survival with intracranial GL261 tumors” value in the data set on GL261 tumors (intracranial) is “no survival extension”. In addition, the “effect on subcutaneous GL261 tumors” value with GL261 tumors (subcutaneous) is given as “significantly delayed tumor growth”.

Regarding `O=c1[nH]nc2c3c(cccc13)Oc1ccc(CN3CCC(O)CC3)cc1-2` [E7016], the “blood brain barrier penetration” value in data set [1] is “significantly penetrate the blood brain barrier”.

Consider `C=CCn1c(=O)c2cnc(Nc3ccc(N4CCN(C)CC4)cc3)nc2n1-c1cccc(C(C)(C)O)n1` [MK-1775], for which, in the data set with GBM22 (flank models), the “sensitizing effect combined with temozolomide, flank models” value is recorded as “significant sensitizing effects”. Besides, the “sensitizing effect combined with temozolomide, GBM22” value in the data set with GBM22 (orthotopic GBM22 (contrasted with flank)) was “no sensitizing effect”.

Regarding `Cn1nnc2c(C(N)=O)ncn2c1=O` [TMZ, temozolomide], the median survival in [2] is on record as 68 days. The “Median time for tumor to exceed a 1000 mm^3 size endpoint” value in the data set on GBM12 flank xenografts is recorded as 86 days.

`Cc1nc(Nc2ncc(C(=O)Nc3c(C)cccc3Cl)s2)cc(N2CCN(CCO)CC2)n1` [dasatinib]: the “survival of tumor-bearing Mdr1a/b-/-Bcrp1-/- knockout mice compared to wild-type mice” value with PDGF-driven glioma was “significant improvement in survival”.

Take `COc1cc2nc(N3CCN(C(=O)c4ccco4)CC3)nc(N)c2cc1OC` [prazosin]: the “intracellular accumulation in BCRP1-overexpressing cells” value in [3] is on record as 16.8±1.4 % of control.

By Kp is commonly meant the ratio of the level in a tissue or fluid to that in plasma or blood. The half-life is how long it takes for the measured level to halve. Low values mean rapid decline, high ones slow decline. In the case of `CNCc1ccc(-c2[nH]c3cc(F)cc4c3c2CCNC4=O)cc1` [rucaparib], in the data set on PARP (by 360 minutes after injection), the “PARP activity in normal brain (contralateral hemisphere)” value is on record as “recovered to baseline”. The “PARP activity in liver” value in the data set on PARP (reduced for several hours after single 1 mg/kg dose) is on record as 5 % of baseline. For the same compound, in the data set on PARP (remained suppressed at this level for 24 hours, single 1 mg/kg dose), the “PARP activity in tumor-injected hemisphere” value is 50 % of baseline. In addition, in data set [4], the “highest dose tolerated for chronic administration” value is recorded as 1 mg/kg. In data set [5], the “potentiation of TMZ by rucaparib” value is on record as “did not potentiate TMZ”. Also, the “intracellular accumulation in BCRP1-overexpressing cells” value in data set [3] is given as 14.5±5.2 % of control. Also, the Kp at 48 h in data set [6] (FVB, mouse, brain, ip, 5 µg/hr, brain to plasma ratio at steady state, Mdr1a/1b-/-;Bcrp1-/- (TKO) mice, 48-hour intraperitoneal infusion at 5 −g/hr, mean ± SD, n=4) came to 1.61 ± 0.25. In [6] (Mdr1a/b-/-Bcrp1-/- knockout mice), the “increase in the brain-to-plasma ratio in knockout versus wild-type mice” value was about 20 fold. Besides, in [7] (setting [9]), the “concentration in contralateral brain hemisphere” value is 0.08 −M, the concentration in liver is listed as 11.05 −M and the “concentration in tumor-injected hemisphere” value is reported as 0.35 −M. The “concentration in tumor-injected hemisphere” value in data set [7] (6 hours, single 1 mg/kg dose) is listed as 0.23 −M. Besides, the “levels in normal brain” value in [7] (by 360 minutes after injection, single 1 mg/kg dose) is “undetectable”. This compound showed a half-life in data set [7] (plasma, ip) of 1.5 h. In [7] (tumor-injected brain hemisphere, intraperitoneal), this compound gave a half-life of 13 h. For the same compound, the “maximum plasma concentration relative to Cmax in humans (times lower)” value in data set [7] (single 1 mg/kg dose in mice versus human Cmax of ref 12) is listed as “about four-five”. The “rucaparib distribution in flank tumors by MALDI-MSI” value in data set [8] (GBM12 flank, n=2) was “homogeneous and high-level accumulation”. The “rucaparib distribution in orthotopic tumors by MALDI-MSI” value in data set [8] (GBM12 orthotopic, n=3) is on record as “no appreciable rucaparib signal”. Besides, in data set [8] (adjacent normal brain, 10 mg/kg), the “rucaparib distribution in normal brain by MALDI-MSI” value is “no appreciable rucaparib signal; also recorded: below the limit of detection”.

`C[C@]1(c2nc3c(C(N)=O)cccc3[nH]2)CCCN1` [veliparib]: in [1], the “blood brain barrier penetration” value was “significantly penetrate the blood brain barrier”.
